KCNK9 block: blocks the human KCNK9 two-pore domain potassium channel | Q9NPC2 | HEK293 KCNK9, FluxOR thallium flux fluorescence; stronger effect = lower value | B-score at 10 µM | 1.2% of 310,000 active;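 active means ratio B-score over 3 SD below the library mean, with starting fluorescence within 5 SD of its mean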;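 further: negative B-score means less thallium flux so channel inhibition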
KCNQ1 act: potentiates or activates the human KCNQ1 potassium channel. CHO-K1 KCNQ1, thallium flux FluxOR fluorescence; stronger effect = higher value. B-score at 10 µM. 0.35% of 310,000 active. AID 2648;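 active means fluorescence ratio B-score, a plate-corrected score, at least three library SD, with initial intensity B-score within 5 SD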
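assay system = CHO-K1 cells stably expressing KCNQ1 | medium = assay buffer, equal DMSO in all wells | timing = 37 °C overnight plating, 90-min dark dye load, 20-min compound pretreatment | measured by = kinetic FluxOR thallium fluorescence, 10-s 1-Hz baseline, 110-s post-stimulus read | measure = fluorescence change relative to baseline, converted to B score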
KCNK3 block: human KCNK3 channel inhibition, primary screen; O14649; CHO-KCNK3 thallium flux, FluxOR fluorescence; stronger effect = lower value; B-score at 10 µM; 0.84% of 340,000 active;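 active means B-score under library mean minus 4 SD, starting fluorescence ratio at most library mean plus 5 SD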;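 further: more negative B-score means stronger inhibition of thallium flux through KCNK3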
hERG rescue: compounds protecting human hERG from proarrhythmic drug block. CHO-hERG, FluxOR thallium flux, dofetilide IC70 present. AID 1511. 0.51% of 310,000 active. Q12809. activation (rescue from dofetilide block), less the hit threshold, % at 10 µM;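 active means activation above the mean of controls blocked by dofetilide plus 5 SD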;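 further: thallium influx through hERG after potassium depolarization seen as dye fluorescence rise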
Kir21 block: Kir2.1 (mouse) channel inhibition; P35561; B-score at 10 µM; 0.85% of 310,000 active; HEK293-Kir2.1, FluxOR thallium flux fluorescence; stronger effect = lower value;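 active means fluorescence ratio B-score at or below minus 3 SD of library scores, with starting-brightness B-score within 2 SD, cut at about -4.2 in these data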;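 further: channel flux triggered by added potassium and thallium sulfate stimulus; B-score of peak minus minimum fluorescence over baseline after thallium stimulus; more negative B-score means stronger Kir2.1 block with less thallium influx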
Target sequence (P35561 whole entry, looked up): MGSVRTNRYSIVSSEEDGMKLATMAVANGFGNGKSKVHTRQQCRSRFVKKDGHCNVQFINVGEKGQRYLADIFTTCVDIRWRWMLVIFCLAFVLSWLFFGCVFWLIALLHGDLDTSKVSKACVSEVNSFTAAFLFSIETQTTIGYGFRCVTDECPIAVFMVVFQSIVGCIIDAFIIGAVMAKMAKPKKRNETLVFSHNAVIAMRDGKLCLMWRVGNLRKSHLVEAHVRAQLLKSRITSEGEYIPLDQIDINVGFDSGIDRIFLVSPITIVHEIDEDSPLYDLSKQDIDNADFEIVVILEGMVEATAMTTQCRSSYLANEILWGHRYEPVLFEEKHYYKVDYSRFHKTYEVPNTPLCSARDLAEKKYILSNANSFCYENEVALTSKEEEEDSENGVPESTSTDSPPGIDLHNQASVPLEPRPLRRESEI
KCNQ1 inh: blocks the human KCNQ1 potassium channel; B-score at 10 µM; 1.3% of 310,000 active; P51787; CHO-K1 KCNQ1, FluxOR thallium flux fluorescence; stronger effect = higher value; AID 2642;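 active means compounds whose thallium flux B-score, printed positive for inhibition, exceeds three library SD while starting fluorescence stays within three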;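 further: channel opened by potassium depolarization with thallium stimulus after 20 min compound exposure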
Numbers stand for hits. A selection: hits, their analogues and other compounds. The true share with any hit is near 3.7%.

S=c1[nH]c2ccc(Cl)cc2s1 was read as KCNK9 block inactive, KCNQ1 act 69, KCNK3 block inactive, hERG rescue 52.5, Kir21 block inactive and KCNQ1 inh inactive.
For CC[n+]1ccccc1/C=C1\Sc2ccc(C)cc2N1C the results were KCNK9 block inactive, KCNQ1 act inactive, KCNK3 block inactive, hERG rescue inactive, Kir21 block inactive and KCNQ1 inh 7.
O=C(Cc1c(F)cccc1Cl)Nc1nccs1 was read as KCNK9 block inactive, KCNQ1 act inactive, KCNK3 block inactive, hERG rescue inactive, Kir21 block inactive and KCNQ1 inh inactive.
COc1ccc(C(=O)NCCc2nnc(SCc3nc4ccccc4c(=O)[nH]3)n2C)cc1 was read as KCNK9 block inactive, KCNQ1 act inactive, KCNK3 block inactive, hERG rescue inactive, Kir21 block inactive and KCNQ1 inh inactive.
For Cc1occc1C(=O)NNS(=O)(=O)c1ccc([N+](=O)[O-])cc1 the results were KCNK9 block inactive, KCNQ1 act inactive, KCNK3 block inactive, hERG rescue inactive, Kir21 block inactive and KCNQ1 inh inactive.
`ON/C=N/C(=S)Nc1ncc(C(F)(F)F)cc1Cl` gave KCNK9 block inactive, KCNQ1 act 20, KCNK3 block inactive, hERG rescue 14, Kir21 block inactive and KCNQ1 inh inactive.
Screening O=C(CSc1ncnc2scc(-c3ccc(Cl)cc3)c12)NCc1ccc2c(c1)OCO2 returned KCNK9 block inactive, KCNQ1 act inactive, KCNK3 block -9.92, hERG rescue inactive, Kir21 block inactive and KCNQ1 inh inactive.
For CC[n+]1c(/C=C2/C=C(C)CC(C)(C)C2)sc2ccc(OC)cc21 the results were KCNK9 block inactive, KCNQ1 act inactive, KCNK3 block inactive, hERG rescue inactive, Kir21 block inactive and KCNQ1 inh 10.
For CC(NC(=O)NC1CCCCC1)c1ccc2c(c1)OCO2 (centres undefined) the results were KCNK9 block inactive, KCNQ1 act inactive, KCNK3 block inactive, hERG rescue 10.6, Kir21 block inactive and KCNQ1 inh inactive.
CC1CC2(C)C(=CC1=O)CCC1C2C(O)CC2(C)C1CCC2(O)C(=O)CO (centres undefined) was read as KCNK3 block inactive.
`C[C@@H]1ON(C)[C@H]2C[C@H]3c4cc(-c5cccc(F)c5)ccc4CCN3C(=O)[C@@H]12` gave KCNK3 block inactive.
For O=C(Nc1ccccc1Sc1ccccc1)c1ccccc1 the results were KCNK9 block -7.7, KCNQ1 act inactive, KCNK3 block inactive, hERG rescue inactive, Kir21 block inactive and KCNQ1 inh inactive.
`O=C(NCCCl)Nc1ccccc1OCCOc1ccccc1NC(=O)NCCCl` gave KCNK9 block -6.96, KCNQ1 act inactive, KCNK3 block inactive, hERG rescue inactive, Kir21 block inactive and KCNQ1 inh inactive.
For COc1ccc(CNC(=O)CCS(=O)(=O)c2cc3c(cc2Cl)NC(=O)CO3)cc1 the results were KCNK9 block inactive, KCNQ1 act inactive, KCNK3 block inactive, hERG rescue inactive, Kir21 block inactive and KCNQ1 inh inactive.
For CC(C)(C)OC(=O)C[C@H]1C/C=C\C[C@@H](CC(=O)N(CCO)Cc2ccccc2)C(=O)N[C@H](Cc2ccccc2)COC1=O the results were KCNK3 block inactive.
`CC(=O)OCC(=O)[C@@]1(OC(C)=O)[C@@H](C)C[C@H]2[C@@H]3C[C@H](F)C4=CC(=O)C=C[C@]4(C)[C@@]3(F)[C@@H](O)C[C@@]21C` gave KCNK9 block inactive, KCNQ1 act 29, KCNK3 block inactive, hERG rescue inactive, Kir21 block inactive and KCNQ1 inh inactive.
Screening CCc1ccc(N2C(=O)C(Cl)=C(N3CCOCC3)C2=O)cc1 returned KCNK9 block inactive, KCNQ1 act inactive, KCNK3 block inactive, hERG rescue inactive, Kir21 block inactive and KCNQ1 inh inactive.
`O=C(O)c1ccc(Cl)c(S(=O)(=O)Nc2ccc3cn[nH]c3c2)c1` gave KCNK9 block inactive, KCNQ1 act inactive, KCNK3 block inactive, hERG rescue inactive, Kir21 block inactive and KCNQ1 inh inactive.
For COc1ccc(-c2[nH]ncc2/C=N\NC(=O)c2ccc(C(C)(C)C)cc2)cc1OC the results were KCNK9 block inactive, KCNQ1 act inactive, KCNK3 block inactive, hERG rescue inactive, Kir21 block inactive and KCNQ1 inh 6.
Cc1ccc(C(=O)NCC(=O)OC(C)C(=O)Nc2ccc(N3CCOCC3)cc2)s1 (centres undefined) was read as KCNK9 block inactive, KCNQ1 act inactive, KCNK3 block inactive, hERG rescue inactive, Kir21 block inactive and KCNQ1 inh inactive.
Screening NC(=O)Cn1c(S(=O)(=O)Cc2ccccc2)nc2ccccc21 returned KCNK9 block inactive, KCNQ1 act inactive, KCNK3 block inactive, hERG rescue inactive, Kir21 block inactive and KCNQ1 inh inactive.
For N#C/C(=C/c1ccc(Sc2nc3ccccc3[nH]2)o1)c1cccc(Br)c1 the results were KCNK9 block inactive, KCNQ1 act inactive, KCNK3 block -10.2, hERG rescue inactive, Kir21 block inactive and KCNQ1 inh inactive.
CC1(C)CC(c2nc(-c3ccc([N+](=O)[O-])cc3)cs2)CCO1 (centres undefined) was read as KCNK9 block inactive, KCNQ1 act inactive, KCNK3 block inactive, hERG rescue inactive, Kir21 block inactive and KCNQ1 inh 7.
COc1ccc(Cl)cc1NC(=S)NCCC(c1ccccc1)c1ccccc1 was read as KCNK9 block -8.1, KCNQ1 act inactive, KCNK3 block inactive, hERG rescue inactive, Kir21 block inactive and KCNQ1 inh inactive.
Screening CCc1cccc(C)c1NC(=O)Cn1nc(C)n2cccc2c1=O returned KCNK9 block inactive, KCNQ1 act inactive, KCNK3 block inactive, hERG rescue inactive, Kir21 block inactive and KCNQ1 inh inactive.
COc1ccc(C(CC(=O)c2ccc(C)cc2)Nc2ccc([N+](=O)[O-])cc2)cc1 (centres undefined) was read as KCNK9 block inactive, KCNQ1 act inactive, KCNK3 block inactive, hERG rescue inactive, Kir21 block inactive and KCNQ1 inh 6.
For COc1ccc(OC)c(NC(=O)CSc2nc3scc(C)c3c(=O)[nH]2)c1 the results were KCNK9 block inactive, KCNQ1 act inactive, KCNK3 block inactive, hERG rescue inactive, Kir21 block inactive and KCNQ1 inh inactive.
`O=C(COc1ccc(Cl)cc1)NCc1ccc(F)cc1` gave KCNK9 block inactive, KCNQ1 act inactive, KCNK3 block inactive, hERG rescue inactive, Kir21 block inactive and KCNQ1 inh inactive.
`CCc1ccc2c(Cl)c(C(=O)N/N=C/c3c[nH]c4ccccc34)sc2c1` gave KCNK9 block inactive, KCNQ1 act inactive, KCNK3 block inactive, hERG rescue inactive, Kir21 block inactive and KCNQ1 inh 6.
O=c1ccc(N=Nc2ccccc2)ccc1O was read as KCNK9 block inactive, KCNQ1 act 79, KCNK3 block inactive, hERG rescue 49, Kir21 block inactive and KCNQ1 inh inactive.

Screening results from PubChem BioAssay.
